MrgX1 ag: activates human MrgX1 receptor signaling; hit rate 0.44% among 310,000; B-score at 10 µM; Q96LB2; MrgX1-HEK293 cells, Fluo-4 calcium fluorescence, agonist mode; stronger effect = higher value;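 active = calcium response B-score plate-corrected fluorescence ratio at least 3 library SD, with starting fluorescence B-score inside 5 SD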
Target sequence (Q96LB2 whole entry, looked up): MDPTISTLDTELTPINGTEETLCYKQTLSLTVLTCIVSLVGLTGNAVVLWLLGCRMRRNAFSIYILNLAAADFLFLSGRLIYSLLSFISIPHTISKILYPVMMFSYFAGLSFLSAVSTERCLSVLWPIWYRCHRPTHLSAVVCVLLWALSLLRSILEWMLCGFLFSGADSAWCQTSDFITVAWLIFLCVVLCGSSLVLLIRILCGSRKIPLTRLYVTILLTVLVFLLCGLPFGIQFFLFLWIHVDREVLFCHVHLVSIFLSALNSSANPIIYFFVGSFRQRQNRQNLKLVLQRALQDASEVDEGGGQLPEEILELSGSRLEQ
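Material: HEK293 cells stably expressing human MrgX1 receptor | Quantity: 15,000 cells per well | Times: Cells plated overnight, dye loaded 0.5 h 37 °C, 0.5 h room temperature | Measured by: Kinetic Fluo-4 NW fluorescence of intracellular calcium | Control set: Positive and negative controls per plate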
MrgX1 PAM: human MrgX1 positive allosteric modulation, primary screen | Q96LB2 | MrgX1-HEK293, Fluo-4 calcium flux, FDSS; stronger effect = higher value | B-score at 10 µM | hit rate 0.63% among 310,000 | AID 588675;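 active = plate-corrected calcium response at least 3 library SD above typical, normal starting fluorescence, not activating the receptor alone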;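 also: compound read alongside a low EC10 to EC30 dose of BAM8-22 agonist; peak minus trough fluorescence over baseline measured at the second addition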
RGS4 act: RGS4 potentiation or activation; HEK293 M3R/inducible RGS4, carbachol calcium flux Fluo4; stronger effect = lower value; B-score at 10 µM; hit rate 0.92% among 310,000;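 active = B-score of the integrated calcium signal more than 4 SD below the library mean, with starting fluorescence not abnormally high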;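 also: negative B-score means reduced calcium response which marks RGS4 activation or potentiation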
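Material: Inducible-RGS4 HEK293 cells carrying M3 receptor; also added: carbachol at ECmax as muscarinic agonist stimulus; incubation: compound preincubation 20 min at room temperature before agonist; signal: Fluo4-AM (2 µM) calcium-flux fluorescence, kinetic read; measure: integrated calcium ratio converted to B score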
RGS4 block: human RGS4 inhibition | P49798 | HEK293 M3R/RGS4 inducible, Fluo-4 calcium flux; stronger effect = higher value; triggered by carbachol at its EC20 | B-score at 10 µM | hit rate 0.45% among 310,000 | AID 463165;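 active = B-score, a plate-corrected calcium signal, over three deviations above library mean, with baseline fluorescence within five deviations of library mean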;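 also: RGS4 expression induced by doxycycline in cells with stable M3 receptor; B-score is computed from the integrated fluorescence ratio over baseline after carbachol; higher B-score means a larger calcium signal and so more RGS4 inhibition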
Target sequence (P49798 whole entry, looked up): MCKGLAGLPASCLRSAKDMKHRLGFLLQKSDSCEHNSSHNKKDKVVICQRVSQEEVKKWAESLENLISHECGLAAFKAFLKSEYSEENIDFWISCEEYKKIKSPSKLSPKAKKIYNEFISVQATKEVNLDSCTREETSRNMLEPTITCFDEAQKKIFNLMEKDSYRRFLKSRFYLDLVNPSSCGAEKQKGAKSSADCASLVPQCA
MrgX1 antagonist: antagonists of human MrgX1 receptor; AID 588676; hit rate 1.3% among 310,000; MRGX1-HEK293 calcium flux, Fluo-4, BAM8-22 antagonism; stronger effect = lower value; B-score at 10 µM;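 active = calcium-response B-score plate-corrected more than 3 library SD below zero, starting fluorescence within 5 deviations, no agonist response on first addition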;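 also: peak minus trough fluorescence over baseline after final BAM8-22 challenge near maximal dose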
Starred values were filed as active, the others as inactive; i = inactive; . = no result given. Most compounds without a hit are left out; they make up all but 3.5% or so of the library.

SMILES	MrgX1 ag	MrgX1 PAM	RGS4 act	RGS4 block	MrgX1 antagonist
Cc1csc(SCC(=O)NC2CCC(C)CC2)n1 (centres undefined)	i	i	i	i	i
COCCCn1c(SCC(=O)OC2CCCCC2)nnc1-c1cccs1	i	i	i	i	-5.8*
O=c1c2c([N+](=O)[O-])cc([N+](=O)[O-])cc2sn1Cc1ccccc1	37*	i	i	i	i
CN1CCN(CCCOc2ccc(-c3ccccc3)cc2)CC1	i	i	-9.3*	i	i
Cc1cc(-c2ccccc2)nc(N/N=C/c2ccc(O)cc2O)n1	i	i	-7.2*	i	i
Cc1ccc(CN(Cc2ccccc2)C(=S)NCC(=O)NCc2cccnc2)o1	i	i	i	i	i
CN(C)c1ccc(/C=C2\N=C(c3ccc(Cl)c([N+](=O)[O-])c3)NC2=O)cc1	i	i	i	i	-6.9*
N#C/C(=C\c1ccc2c(c1)OCO2)C(N)=S	i	7.5*	i	i	i
N#CC1=C2N=C(N)c3c(sc4c3CCCCC4)N2C2=C(C(=O)CCC2)C1c1ccccc1 (centres undefined)	i	i	i	i	i
CCCOc1ccc(/C=C/c2[nH]c(=O)[nH]c(=O)c2[N+](=O)[O-])cc1OCC	i	i	i	i	i
CCn1c(C)cs/c1=N\S(=O)(=O)c1ccccc1	i	i	i	i	i
O=c1[nH]cnc2c1ncn2[C@@H]1O[C@H](CO)[C@@H](O)[C@H]1O	i	i	i	i	i
N#Cc1nc(COc2ccccc2)oc1N1CCOCC1	i	i	-7.2*	i	i
COC(=O)c1cccc(C23CC4(C2)[C@H](CN(Cc2ccc(C(F)(F)F)cc2)[C@@H]4c2ccccc2)C3c2ccc(C(F)(F)F)cc2)c1 (some centres undefined)	i	i	i	i	i
Cc1c(Br)c([N+](=O)[O-])nn1C(C)C(=O)N1CCc2ccccc2C1 (centres undefined)	i	i	-9.3*	i	i
COc1ccc(OC)c(N(CC(N)=O)S(=O)(=O)c2ccc(OC)c(OC)c2)c1	i	12*	i	i	i
CC(SCc1ccccc1)C(=O)Nc1ccccc1-c1ccccc1 (centres undefined)	i	12*	i	i	i
N=C1/C(=C\c2ccc(SCc3ccccc3)o2)C(=O)N=C2SC=NN12	i	8.7*	i	i	i
C=CCN1C(=O)/C(=C/c2ccc(O)c(OC)c2)S/C1=N/c1nccs1	i	9*	i	i	i
COc1ccc(C(O)(CCc2ccccc2)CCN2CCCCC2)cc1 (centres undefined)	i	i	-8.9*	i	i
Cc1nnc(SCC(=O)Nc2cc(-c3cc(C)c(C)cc3C)nn2-c2ccccc2)s1	i	i	i	i	i
Cc1cccc(-n2c(CNC(=O)c3ccc(S(=O)(=O)N(C)C)cc3)nnc2SCC(=O)Nc2ccc(F)cc2)c1	i	i	-8.1*	i	i
Cc1cc(C)c(S(=O)(=O)ON2C(=O)c3ccccc3C2=O)cc1C	i	i	i	i	i
Cc1cccc(NC(=S)NCC(c2cccnc2)N(C)C)c1C (centres undefined)	i	i	i	i	i
Cc1c(C(=O)C(=O)NCC2CCCO2)c2ccccc2n1C (centres undefined)	i	i	i	i	i
SMILES	MrgX1 ag	MrgX1 PAM	RGS4 act	RGS4 block	MrgX1 antagonist
CCCNc1c(NS(=O)(=O)c2cccs2)c(=O)oc2ccccc12	i	i	i	i	i
CC(=O)Nc1ccc(NC(=O)COC(=O)c2cnccn2)cc1	i	i	i	i	i
CC12COC3(C(=O)Nc4cccnc4)CC1CCC32C (centres undefined)	i	i	i	i	i
O=C(O)Cc1sc(N/N=C\c2ccccc2)nc1-c1ccccc1	i	i	i	i	-6.2*
CN(C)C1=NC[C@H](Cc2ccccc2)N1CC1CCC(C(C)(C)C)CC1 (some centres undefined)	i	i	i	i	-6.2*
Cc1cc(C=C2C(=O)c3ccccc3C2=O)c(C)n1-c1ccccc1	i	8.5*	i	i	i
CCCCC1(C)OC(=O)C(=Cc2ccc(N(CC)CC)cc2)C(=O)O1 (centres undefined)	44*	i	i	i	i
CCc1ccc2nc(N(CCCN(C)C)C(=O)c3ccc(C(=O)c4ccccc4)cc3)sc2c1	i	i	-8.1*	i	i
CN(C)CCCN(C(=O)c1ccc(C(=O)c2ccccc2)cc1)c1nc2cc3c(cc2s1)OCCO3	i	i	-8.8*	i	i
O=S1(=O)c2ccccc2N=NN1Cc1ccc(Cl)c(Cl)c1	29*	i	i	i	i
CCCCS(=O)(=O)/C=C\C=C/S(=O)(=O)CCCC	33*	i	i	i	i
CCn1c(C)c(C(C)=O)c(N2CCN(C(c3ccccc3)c3ccccc3)CC2)nc1=S	i	i	-7.4*	i	i
O=c1c2ccccc2nc(SCc2ccccc2Cl)n1Cc1ccccc1	i	i	i	i	-6.8*
CC(C)Cn1c(-c2ccncc2)n[nH]c1=S	i	i	i	i	i
COc1ccc(C[C@H](C)NC[C@@H](O)c2ccc(O)c(NC=O)c2)cc1	i	7.7*	i	i	i
CCc1noc(C)c1C(=O)Nc1nc(-c2ccc(OC)c(OC)c2)cs1	i	i	i	i	i
CN1CCN(S(=O)(=O)c2ccc(NC(=O)COc3ccccc3Cl)cc2)CC1	i	i	i	i	i
CC(C)NC(=O)NC(=O)COC(=O)c1c2c(nc3ccccc13)CCC2	i	i	-7*	i	i
FC(F)(F)c1cccc(Cc2noc(CN3C[C@@H]4CCC[C@H]3C4)n2)c1	i	i	i	i	i
Cn1/c(=N\NC(=O)c2ccccc2Cl)sc2ccccc21	31*	i	i	i	i
CCOc1ccc(/C=C2\SC(=S)N(C(C(=O)O)c3ccccc3)C2=O)cc1OC (centres undefined)	i	i	i	i	i

Assay outcomes (PubChem BioAssay)
